Data: ChEMBL document CHEMBL4613275, “Sulfonimide and Amide Derivatives as Novel PPARα Antagonists: Synthesis, Antiproliferative Activity, and Docking Studies” (ACS Med Chem Lett, 2020)
Values belong to the molecule of their own block, whether it stands above or below them. Activity calls are given as the source filed them. No cut-off for these calls is given here.

Assays:
ASPC1 [1] = assay: Antiproliferative activity against human AsPC1 cells assessed as inhibition of cell growth at 75 uM incubated for 72 hrs by MTT assay relative to control; type: functional; details: ASPC1, 72 h
A498 [2] = assay: Antiproliferative activity against human A498 cells assessed as inhibition of cell growth incubated for 72 hrs by MTT assay; type: functional; details: for CC50: A498, 72 h
In short: (§1)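 MTT viability assay after 72 h exposure to compound over 0–24 μM, 24 μM being the highest concentration. […] Data are means ± SD of duplicate experiments, five replicates each.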

HFF-1 = assay: Cytotoxicity against human HFF1 cells assessed as reduction in cell viability incubated for 72 hrs by MTT assay; type: cell-based; details: hff-1, 72 h; in short: as §1
Capan-2 [3] = assay: Antiproliferative activity against human Capan2 cells assessed as inhibition of cell growth incubated for 72 hrs by MTT assay; type: functional; details: for CC50: Capan-2, 72 h; in short: as §1
SW480 [4] = assay: Antiproliferative activity against human SW480 cells assessed as inhibition of cell growth at 75 uM incubated for 72 hrs by MTT assay relative to control; type: functional; details: SW480, 72 h
[5] = Antiproliferative activity against human PTJ86i cells assessed as inhibition of cell growth at 75 uM incubated for 72 hrs by MTT assay relative to control; type: functional
Capan-2 [6] = assay: Antiproliferative activity against human Capan2 cells assessed as inhibition of cell growth at 75 uM incubated for 72 hrs by MTT assay relative to control; type: functional; details: Capan-2, 72 h
BXPC-3 [7] = assay: Antiproliferative activity against human BxPC3 cells assessed as inhibition of cell growth incubated for 72 hrs by MTT assay; type: functional; details: for CC50: BXPC-3, 72 h; in short: as §1
BXPC-3 [8] = assay: Antiproliferative activity against human BxPC3 cells assessed as inhibition of cell growth at 75 uM incubated for 72 hrs by MTT assay relative to control; type: functional; details: BXPC-3, 72 h
[9] = Selectivity index, ratio of CC50 for human HFF1 cells to CC50 for human PTJ86i cells; type: toxicity; details: HFF1 cells and PTJ86i cells
SW480 [10] = assay: Antiproliferative activity against human SW480 cells assessed as inhibition of cell growth incubated for 72 hrs by MTT assay; type: functional; details: for CC50: SW480, 72 h; in short: as §1
[11] = Selectivity index, ratio of CC50 for human HFF1 cells to CC50 for human PTJ64i cells; type: toxicity; details: HFF1 cells and PTJ64i cells
Homo sapiens [12] = organism: Homo sapiens; assay: Antiproliferative activity against human PTJ86i cells assessed as inhibition of cell growth incubated for 72 hrs by MTT assay; type: functional; in short: as §1
ASPC1 [13] = assay: Antiproliferative activity against human AsPC1 cells assessed as inhibition of cell growth incubated for 72 hrs by MTT assay; type: functional; details: for CC50: ASPC1, 72 h; in short: as §1
Homo sapiens [14] = organism: Homo sapiens; assay: Antiproliferative activity against human PTJ64i cells assessed as inhibition of cell growth incubated for 72 hrs by MTT assay; type: functional; in short: as §1
A498 [15] = assay: Antiproliferative activity against human A498 cells assessed as inhibition of cell growth at 75 uM incubated for 72 hrs by MTT assay relative to control; type: functional; details: A498, 72 h
HT-29 [16] = assay: Antiproliferative activity against human HT-29 cells assessed as inhibition of cell growth incubated for 72 hrs by MTT assay; type: functional; details: for CC50: HT-29, 72 h; in short: as §1
[17] = biological target: T1, Peroxisome proliferator-activated receptor alpha (Homo sapiens, UniProt Q07869); assay: Antagonist activity at GAL4-tagged human PPARalpha LBD expressed in human HepG2 cells assessed as inhibition of Wy14,643-induced receptor transactivation incubated for 20 to 22 hrs by luciferase reporter gene assay; type: cell-based
T1 sequence (Q07869 whole entry): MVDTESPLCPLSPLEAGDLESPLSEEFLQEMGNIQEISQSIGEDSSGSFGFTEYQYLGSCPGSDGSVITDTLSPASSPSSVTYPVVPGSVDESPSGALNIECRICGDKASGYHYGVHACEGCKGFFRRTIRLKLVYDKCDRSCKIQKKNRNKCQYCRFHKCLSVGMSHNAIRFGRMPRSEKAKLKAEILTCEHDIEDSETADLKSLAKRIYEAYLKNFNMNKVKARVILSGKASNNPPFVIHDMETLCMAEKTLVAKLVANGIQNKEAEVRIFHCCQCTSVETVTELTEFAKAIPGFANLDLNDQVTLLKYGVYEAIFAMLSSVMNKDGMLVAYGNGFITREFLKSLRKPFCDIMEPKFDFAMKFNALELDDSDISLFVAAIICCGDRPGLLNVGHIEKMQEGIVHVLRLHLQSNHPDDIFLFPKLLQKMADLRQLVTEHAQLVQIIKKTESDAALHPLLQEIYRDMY

HT-29 [18] = assay: Antiproliferative activity against human HT-29 cells assessed as inhibition of cell growth at 75 uM incubated for 72 hrs by MTT assay relative to control; type: functional; details: HT-29, 72 h
[19] = biological target: T2, Peroxisome proliferator-activated receptor gamma (Homo sapiens) (UniProt P37231); assay: Effect on GAL4-tagged human PPARgamma LBD expressed in human HepG2 cells incubated for 20 to 22 hrs by luciferase reporter gene assay; type: cell-based
T2 sequence (whole entry): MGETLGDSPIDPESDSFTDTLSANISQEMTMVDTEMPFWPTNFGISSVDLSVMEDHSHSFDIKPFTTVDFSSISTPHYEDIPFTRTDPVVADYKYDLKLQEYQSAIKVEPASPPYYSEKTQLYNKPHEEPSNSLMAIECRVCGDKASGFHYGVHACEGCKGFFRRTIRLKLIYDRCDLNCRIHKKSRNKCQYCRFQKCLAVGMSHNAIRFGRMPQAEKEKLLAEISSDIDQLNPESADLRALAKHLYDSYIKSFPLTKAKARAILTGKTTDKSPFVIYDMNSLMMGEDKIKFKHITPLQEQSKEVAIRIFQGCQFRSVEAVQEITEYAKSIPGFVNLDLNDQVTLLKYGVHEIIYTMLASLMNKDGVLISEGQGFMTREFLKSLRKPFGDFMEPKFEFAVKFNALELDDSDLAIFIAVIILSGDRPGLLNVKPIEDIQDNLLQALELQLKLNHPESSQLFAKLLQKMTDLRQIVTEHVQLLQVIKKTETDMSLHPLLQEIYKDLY

[20] = biological target: T2, Peroxisome proliferator-activated receptor gamma (Homo sapiens); assay: Agonist activity at GAL4-tagged human PPARgamma LBD expressed in human HepG2 cells incubated for 20 to 22 hrs by luciferase reporter gene assay; type: cell-based
HepG2 = assay: Cytotoxicity against human HepG2 cells at >5 uM; type: cell-based

Compound: CC(C)(Oc1ccc(CCOc2ccc(/N=N/c3ccccc3)cc2)cc1)C(=O)NS(=O)(=O)c1ccc(Cl)cc1
inhibition at 75 µM (ASPC1 [1]): 41 to 92%
inhibition (A498 [2]): Dose-dependent effect
CC50 (A498 [2]): > 24 µM
CC50 (HFF-1): > 24 µM
inhibition (Capan-2 [3]): Dose-dependent effect
CC50 (Capan-2 [3]): > 24 µM
inhibition at 75 µM (SW480 [4]): 52 to 98%
inhibition at 75 µM [5]: 84 to 98%
inhibition at 75 µM (Capan-2 [6]): 41 to 92%
inhibition (BXPC-3 [7]): Dose-dependent effect
CC50 (BXPC-3 [7]): > 24 µM
inhibition at 75 µM (BXPC-3 [8]): 41 to 92%
selectivity ratio [9]: > 6.63
inhibition (SW480 [10]): Dose-dependent effect
CC50 (SW480 [10]): > 24 µM
selectivity ratio [11]: > 6.35
inhibition (Homo sapiens [12]): Dose-dependent effect
inhibition (ASPC1 [13]): Dose-dependent effect
CC50 (ASPC1 [13]): > 24 µM
inhibition (Homo sapiens [14]): Dose-dependent effect
inhibition at 75 µM (A498 [15]): 51 to 71%
inhibition (HT-29 [16]): Dose-dependent effect
CC50 (HT-29 [16]): > 24 µM
IC50 [17]: 0.21 µM
inhibition at 75 µM (HT-29 [18]): 52 to 98%
Activity [19]: inactive

Compound: CCC(=O)NC[C@H](Cc1ccc(OCCc2nc(-c3ccccc3)oc2C)cc1)N/C(C)=C\C(=O)c1ccc(C(F)(F)F)cc1
inhibition at 75 µM [5]: 85 to 92%

Compound: CC(C)(Oc1ccc(CCOc2ccc(/N=N/c3ccccc3)cc2)cc1)C(=O)NS(=O)(=O)c1ccc([N+](=O)[O-])cc1
inhibition at 75 µM (ASPC1 [1]): 41 to 92%
inhibition (A498 [2]): Dose-dependent effect
CC50 (A498 [2]): > 24 µM
CC50 (HFF-1): > 24 µM
inhibition (Capan-2 [3]): Dose-dependent effect
CC50 (Capan-2 [3]): > 24 µM
inhibition at 75 µM (SW480 [4]): 52 to 98%
inhibition at 75 µM [5]: 84 to 98%
inhibition at 75 µM (Capan-2 [6]): 41 to 92%
inhibition (BXPC-3 [7]): Dose-dependent effect
CC50 (BXPC-3 [7]): 17 µM
inhibition at 75 µM (BXPC-3 [8]): 41 to 92%
selectivity ratio [9]: > 8.63
inhibition (SW480 [10]): Dose-dependent effect
CC50 (SW480 [10]): > 24 µM
selectivity ratio [11]: > 8.3
inhibition (Homo sapiens [12]): Dose-dependent effect
inhibition (ASPC1 [13]): Dose-dependent effect
CC50 (ASPC1 [13]): > 24 µM
inhibition (Homo sapiens [14]): Dose-dependent effect
inhibition at 75 µM (A498 [15]): 51 to 71%
inhibition (HT-29 [16]): Dose-dependent effect
CC50 (HT-29 [16]): > 24 µM
IC50 [17]: 1.1 µM
inhibition at 75 µM (HT-29 [18]): 52 to 98%
Activity [19]: inactive

Compound: CC(C)(Oc1ccc(CCOc2ccc(/N=N/c3ccccc3)cc2)cc1)C(=O)NS(C)(=O)=O
Activity [20]: inactive
Activity (HepG2): Toxic

Compound: CC(C)(Oc1ccc(CCOc2ccc(/N=N/c3ccccc3)cc2)cc1)C(=O)Nc1ccccc1
Activity [19]: inactive

Compound: CC(C)(Oc1ccc(CCOc2ccc(NC(=O)Nc3ccccc3)cc2)cc1)C(N)=O
IC50 [17]: 3.32 µM
Activity [19]: inactive

Compound: CC(C)(CCCOc1ccc(/C=C/c2ccccc2)cc1)C(=O)NS(=O)(=O)c1ccccc1
Activity [20]: inactive
Activity (HepG2): Toxic

Results, then the molecule that gave them:

IC50 [17]: 1.52 µM
Activity [19]: inactive
Compound: CC(C)(Oc1ccc(CCOc2ccc(NC(=O)Nc3ccccc3)cc2)cc1)C(=O)NS(=O)(=O)c1ccccc1

IC50 [17]: 12.1 µM
Activity [19]: inactive
Compound: CC(C)(Oc1ccc(CCOc2ccc(NC(=O)c3ccccc3)cc2)cc1)C(=O)NCc1ccccc1

IC50 [17]: 6.1 µM
Activity [19]: inactive
Compound: CC(C)(Oc1ccc(CCOc2ccc(NC(=O)Nc3ccccc3)cc2)cc1)C(=O)Nc1ccccc1
